Source: ChEMBL document CHEMBL5131470, “Structure-activity and structure-property relationship studies of spirocyclic chromanes with antimalarial activity” (Bioorg Med Chem, 2022)
In brackets after ≈: the same amount, converted by molar mass.

How the values were obtained:
Plasmodium falciparum [1] = assay: Antiplasmodial activity against chloroquine-sensitive Plasmodium falciparum D6 assessed as inhibition of parasite growth incubated for 48 hrs by time zero-[3H]hypoxanthine incorporation assay; type: functional, organism-based
Plasmodium falciparum [2] = assay: Antiplasmodial activity against artemisinin-resistant Plasmodium falciparum ARC08-022 assessed as inhibition of parasite growth incubated for 48 hrs by time zero-[3H]hypoxanthine incorporation assay; type: functional, organism-based
Plasmodium falciparum [3] = assay: Antimalarial activity against chloroquine-resistant Plasmodium falciparum Dd2 assessed as inhibition of parasite growth incubated for 72 hrs by SYBR green I-based DNA quantification assay; type: functional, organism-based; settings: Dd2, 72 h
[4] = Cytotoxicity against human HepG2 cells assessed as reduction in cell viability incubated for 48 hrs by MTS assay; type: toxicity, cell-based
In short: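 HepG2 human hepatoma cells were seeded at 2,500 cells/well in 384-well plates and incubated 24 h. Serial compound dilutions (0–40 μM range) were added, then cells were incubated a further 48 h.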

[5] = Aqueous solubility of the compound at pH 2 by HPLC analysis; type: physicochemical; settings: aqueous solution
In short: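 Aqueous solubility was measured at pH 2.0 with an in-house HPLC assay. Values are reported as bins: ≤10 μM, 10–20 μM, 20–40 μM, 40–80 μM and ≥80 μM.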

[6] = Octanol-water distribution coefficient, logD of the compound at pH 7.4 by HPLC-based analysis; type: physicochemical
[7] = Selectivity index, ratio of EC50 for cytotoxicity against human HepG2 cells to EC50 for antimalarial activity against chloroquine-resistant Plasmodium falciparum Dd2; type: toxicity, cell-based; settings: read-out: Ratio EC50
In short: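 Human HepG2 hepatoma cells were seeded at 2,500 cells/well and grown 24 h. Serial dilutions of compound (0–40 μM) were then added for another 48 h. […] SI = EC50(HepG2)/EC50(Dd2).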

[8] = Octanol-water distribution coefficient, logD of the compound at pH 3 by HPLC-based analysis; type: physicochemical
[9] = Aqueous solubility of the compound at pH 6.5; settings: aqueous solution
Plasmodium falciparum [10] = assay: Selectivity for antiplasmodial activity for chloroquine-sensitive Plasmodium falciparum 3D7 over antiplasmodial activity against chloroquine-sensitive Plasmodium falciparum D6; type: functional
Plasmodium falciparum [11] = assay: Selectivity for antiplasmodial activity for chloroquine-resistant Plasmodium falciparum Dd2 over antiplasmodial activity against chloroquine-sensitive Plasmodium falciparum D6; type: functional
Plasmodium falciparum [12] = assay: Selectivity for antiplasmodial activity for chloroquine-resistant Plasmodium falciparum Dd2 over antiplasmodial activity against artemisinin-resistant Plasmodium falciparum ARC08-022; type: functional
Plasmodium falciparum [13] = assay: Selectivity for antiplasmodial activity for chloroquine-sensitive Plasmodium falciparum 3D7 over antiplasmodial activity against artemisinin-resistant Plasmodium falciparum ARC08-022; type: functional

Row | SMILES | EC50 (Plasmodium falciparum [1]) [nM] | EC50 (Plasmodium falciparum [2]) [nM] | EC50 (Plasmodium falciparum [3]) [nM] | EC50 at 48 h [4] [µM] | solubility [5] [µM] | logD [6] | selectivity ratio [7] | logD [8] | solubility [9] [µM] | Selectivity ratio (Plasmodium falciparum [10]) | Selectivity ratio (Plasmodium falciparum [11]) | Selectivity ratio (Plasmodium falciparum [12]) | Selectivity ratio (Plasmodium falciparum [13])
1 | OC1CC2(CCN(CCc3ccc(Cl)c(Cl)c3)CC2)Oc2c1ccc1ccccc21 (centres undefined) | 1320 | 2010 | 2100 |  |  |  |  |  |  |  |  |  | 
2 | OC1CC2(CCN(CCC3CCCCC3)CC2)Oc2c1ccc1ccccc21 (centres undefined) | 500 | 630 | 500 | 14 | 40 (≈ 15.2 µg/mL) | 3.54 | 35.1 | 2.97 | 20 (≈ 7.59 µg/mL) |  |  |  | 
3 | OC1CC2(CCNCC2)Oc2c1ccc1ccccc21 (centres undefined) |  |  | 510 | > 20 | 40 (≈ 10.8 µg/mL) | 2.46 | > 54.5 | 2.04 | ≤ 10 |  |  |  | 
4 | O=C1CC2(CCN(CCC3CCCCC3)CC2)Oc2c1ccc1ccccc21 |  |  | 710 | 16 | 20 (≈ 7.55 µg/mL) | 4.5 | 31.2 | 2.99 | 10 (≈ 3.78 µg/mL) |  |  |  | 
5 | O=C1CC2(CCN(CCc3ccc(F)c(F)c3)CC2)Oc2c1ccc1ccccc21 | 260 | 860 | > 2500 | > 20 | ≥ 80 | 3.81 | 4 | 2.56 | 10 (≈ 4.07 µg/mL) |  |  |  | 
6 | OC(CN1CCC2(CCc3ccc4ccccc4c3O2)CC1)c1ccc(F)c(F)c1 (centres undefined) | 310 | 970 | 530 | > 20 | 40 (≈ 16.4 µg/mL) | 4 | > 10.4 | 3.05 | ≤ 10 |  |  |  | 
7 | OC1CC2(CCN(CCc3ccc(F)c(F)c3)CC2)Oc2c1ccc1ccccc21 (centres undefined) |  |  | 530 | > 20 | ≥ 80 | 3.15 | > 32.5 | 2.62 | ≥ 80 |  |  |  | 
8 | OC(CN1CCC2(CC1)CC(O)c1ccc3ccccc3c1O2)c1ccc(F)c(F)c1 (centres undefined) | 1480 | 1810 | 320 | > 20 |  |  | > 53.3 |  |  | 3 | 3 | 3 | 3
9 | O=C1CC2(CCNCC2)Oc2c1ccc1ccccc21 |  |  | 2270 | 7 | ≥ 80 | 1.78 | 3.2 | 1.48 | ≥ 80 |  |  |  | 
10 | O=C(CN1CCC2(CC1)CC(O)c1ccc3ccccc3c1O2)c1ccc(F)c(F)c1 (centres undefined) |  |  | > 2500 | 33 | 20 (≈ 8.47 µg/mL) | 0.89 | < 6.7 | 1.53 | 20 (≈ 8.47 µg/mL) |  |  |  | 
